The source of these data is ChEMBL document CHEMBL1132584, “5-Alkyl-2-(alkylthio)-6-(2,6-dihalophenylmethyl)-3, 4-dihydropyrimidin-4(3H)-ones: novel potent and selective dihydro-alkoxy-benzyl-oxopyrimidine derivatives” (J Med Chem, 1999).

The term EC50 denotes the concentration giving half of the maximal effect. Read a low EC50 as a more potent agent. Usually CC50 stands for the concentration giving 50% cytotoxicity. By IC50 is commonly meant the concentration that gives 50% inhibition.

Where only a bound is given, the exact number is not on record here.

The test system of test [1] is MT4. Put plainly: Concentration required to achieve 50% protection of MT-4 cells from HIV-1-induced cytopathogenicity. It is filed as functional, cell-based. To be noted: Homo sapiens. A digest of the protocol: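 MT-4 cells (1×10^4/well) exposed to test compound dilutions (DMSO stock 200 mM, diluted in medium), then infected with HIV-1 IIIB at 100 CCID50/well; 4-day incubation at 37 °C; viable cells counted by MTT; EC50 is the dose giving 50% protection from virus-induced cytopathicity; means of at least two separate experiments.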
In general terms: Cytopathic effects are the visible damage that an infection or toxin causes in cultured cells.

For test [2], the system named is MT4. Put plainly: Cytotoxicity against mock-infected MT-4 cells. The test is classed as functional. To be noted: Homo sapiens. A digest of the protocol:
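Mock-infected MT-4 cells (1×10^4/well) incubated 4 days at 37 °C alongside the antiviral assay with serial compound dilutions (from 200 mM DMSO stock); viability read by MTT; CC50 is the dose lowering viability of mock-infected cells by 50%; means of at least two separate experiments.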

The target of test [3] is Human immunodeficiency virus type 1 reverse transcriptase (Human immunodeficiency virus 1, UniProt Q72547). The experiment in a line: Concentration required to inhibit the HIV-1 reverse transcriptase activity by 50%. A digest of the protocol:
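Purified recombinant HIV-1 RT, RNA-dependent polymerase activity. Substrate: [³H]dGTP, […] (1 Ci/mmol). Reaction 30 min at 37 °C, then acid-insoluble radioactivity counted on glass-fibre filters.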

For test [4], the system named is MT4. The experiment in a line: Selectivity index measured as the ratio of CC50 / EC50. The test is classed as functional. A digest of the protocol:
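Selectivity index: CC50 in mock-infected MT-4 cells divided by EC50 against HIV-1 IIIB cytopathicity in MT-4 cells, both from MTT read-out after 4-day culture.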

As for `CC(C)Sc1nc(O)cc(Cc2c(Cl)cccc2Cl)n1`, the EC50 in the test on MT4 [1] stood at 1900 nM. The compound further returned a CC50 in the test on MT4 [2] above 200000 nM. The compound further registered an IC50 in test [3] of 1500 nM. Besides, the Selectivity index in the test on MT4 [4] was above 105 SI.

The compound `CCC(C)Sc1nc(O)cc(Cc2ccc([N+](=O)[O-])cc2)n1` (centres undefined) registered an EC50 in the test with MT4 [1] of 1500 nM. In the test on MT4 [2], this compound returned a CC50 of 151000 nM. This compound also displayed an IC50 in test [3] of 1200 nM. For the same compound, the Selectivity index in the test on MT4 [4] was 101 SI.

The compound `CC(C)CSc1nc(O)cc(Cc2c(F)cccc2F)n1` displayed an EC50 with MT4 [1] of 140 nM. The same compound returned a CC50 in the test with MT4 [2] of 182000 nM. In test [3], half-maximal inhibition (IC50) was put at 200 nM. Also, the Selectivity index with MT4 [4] worked out at 1300 SI.

In the test on MT4 [1], `CCC(C)Sc1nc(O)c(C)c(Cc2ccccc2F)n1` (centres undefined) displayed an EC50 of 410 nM. Moreover, the midpoint of cytotoxicity in the test on MT4 [2], the CC50, lay at 140000 nM. In test [3], this compound yielded an IC50 of 410 nM. The Selectivity index with MT4 [4] is recorded as 341 SI.

Take `CC(C)Sc1nc(Cc2c(F)cccc2F)cc(=O)[nH]1`: in the test on MT4 [1], a half-maximal response (EC50) required 50 nM. The CC50 with MT4 [2] was above 200000 nM. Also, half-maximal inhibition in test [3] (IC50) was put at 50 nM. The Selectivity index in the test with MT4 [4] is recorded as above 4000 SI.

For the compound `CCOCn1c(Cc2ccccc2)c(C(C)C)c(=O)[nH]c1=O` [EMIVIRINE], a half-maximal response in the test with MT4 [1] (EC50) required 30 nM. Moreover, the CC50 in the test on MT4 [2] was 200000 nM. Further, the IC50 in test [3] worked out at 40 nM. Also, the Selectivity index with MT4 [4] was 6666 SI.
